Assay outcomes deposited in PubChem BioAssay by several laboratories.
ROMK primary – modulators of human ROMK potassium channel; P48048; Tet-inducible ROMK, thallium flux fluorescence; actives lie on both sides; B-score at 10 µM; hit rate 2% among 130,000; AID 1918;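 active means signal ratio slope over the read window, or its plate-corrected B-score, at least 3 SD from the plate mean, either direction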;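 further: B-score of the F/F0 ratio slope over 7 to 12 s after thallium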
Mdm2 ligase inh – Mdm2 E3 ligase (human) inhibition | Q00987 | cell-based MDM2 ubiquitination luciferase reporter, 2 h; 0 = plate control, 100 = twice control, blank-subtracted | signal enhancement, % at 5 µM | hit rate 0.11% among 210,000 | AID 1230;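 active means signal enhancement of 30% or more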;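 further: luminescence tracks abundance of the self-degrading MDM2-luciferase fusion protein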
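Material: stable MDM2–luciferase fusion reporter cells / Quantity: 2000 cells/well / Dosing: single 5 µM compound dose, 0.2% final DMSO / Buffer or medium: DMEM / Schedule: 4 h cell settling then 2 h compound exposure, 37 °C / Detection: luminescence with SteadyLite reagent, 15 min at room temperature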
m-calpain inh – inhibitors of pig calpain II; purified calpain II, fluorogenic peptide substrate, 30 min; inhibition, % at 16 µM; hit rate 0.37% among 220,000; AID 1236;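 active means inhibition above about 50%, limit read from the data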
Arbovirus inh – antivirals against arbovirus infection; arbovirus infection cell-based antiviral screen; AID 1251; inhibition, % at 10 µM; hit rate 0.37% among 200,000; in the data active means inhibition above about 30%
PKD1 inh – blocks activity of human protein kinase D1; Q15139; PKD1 kinase fluorescence polarization assay; inhibition, % (test concentration not listed); hit rate 0.056% among 200,000; in the data active means inhibition above about 50%
Target sequence (Q15139 whole entry, looked up): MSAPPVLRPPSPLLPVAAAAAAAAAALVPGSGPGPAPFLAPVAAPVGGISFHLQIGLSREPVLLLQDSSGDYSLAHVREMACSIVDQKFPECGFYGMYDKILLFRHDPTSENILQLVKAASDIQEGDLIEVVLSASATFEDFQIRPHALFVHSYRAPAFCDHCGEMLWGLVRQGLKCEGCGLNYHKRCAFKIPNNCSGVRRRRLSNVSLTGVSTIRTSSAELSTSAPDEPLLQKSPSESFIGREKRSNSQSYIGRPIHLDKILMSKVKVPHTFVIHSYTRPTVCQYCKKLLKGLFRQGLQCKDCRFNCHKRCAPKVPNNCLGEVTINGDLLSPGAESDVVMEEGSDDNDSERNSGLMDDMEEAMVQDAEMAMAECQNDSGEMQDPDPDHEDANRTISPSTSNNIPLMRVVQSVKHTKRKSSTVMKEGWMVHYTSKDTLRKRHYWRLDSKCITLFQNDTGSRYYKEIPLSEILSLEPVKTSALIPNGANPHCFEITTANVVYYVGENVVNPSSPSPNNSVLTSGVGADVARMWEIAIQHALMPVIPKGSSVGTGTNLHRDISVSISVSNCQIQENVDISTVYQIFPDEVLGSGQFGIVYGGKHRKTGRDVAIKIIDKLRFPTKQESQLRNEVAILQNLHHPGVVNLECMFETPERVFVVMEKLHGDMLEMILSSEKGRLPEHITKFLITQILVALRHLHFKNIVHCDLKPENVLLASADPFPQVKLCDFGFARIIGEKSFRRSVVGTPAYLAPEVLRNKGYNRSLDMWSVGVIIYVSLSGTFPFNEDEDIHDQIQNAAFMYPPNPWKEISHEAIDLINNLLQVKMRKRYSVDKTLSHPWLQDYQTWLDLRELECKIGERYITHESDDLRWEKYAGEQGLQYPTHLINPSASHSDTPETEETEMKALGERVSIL
Cl transport mod – modulates chloride dependent transport by human KCC2. Q9H2X9. KCC2 cells, thallium flux FluoZin-2 fluorescence. B-score of Tl+ flux slope (higher = more flux/activation; lower = inhibition) at 10 µM. hit rate 2.2% among 190,000. AID 1456;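 active means thallium flux slope and its plate-corrected score both differing from the plate sample mean at a set confidence after two filtering rounds, in either direction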;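 further: slope of fluorescence scaled to starting intensity during 10 to 20 s after thallium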
KCC2 sec1 – KCC2 (human) modulation, secondary assay; normalised thallium flux (F/F0 slope) at 10 µM; hit rate 15% among 3,700; HEK293-KCC2, thallium flux, FluoZin2 fluorescence; hits give high values; shares compounds with Cl transport mod;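 active means thallium flux slope above the same plate's solvent-only control mean plus 3 SD; inconclusive means the two replicate wells disagree; inactive means no significant difference from solvent-only control wells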
KCC2 bumet counter – thallium flux persisting under bumetanide in KCC2 cells, counter-screen secondary assay | hit rate 49% among 3,700 | normalized thallium flux at 10 µM | HEK293-KCC2 + bumetanide/ouabain, thallium flux FluoZin2; hits give high values | AID 1714 | shares compounds with Cl transport mod;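 active means thallium entry rate above the same plate's blocked-transporter control wells by more than 3 SD; inconclusive means the two repeat wells disagree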;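 further: raw slope of fluorescence over initial fluorescence between 10 and 20 s after thallium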
KCC2 sec2 – KCC2 (human) modulation, second secondary assay; shares compounds with Cl transport mod; HEK293-KCC2, thallium flux FluoZin2 fluorescence; actives lie on both sides; F/F0 rise rate, 10–20 s post-thallium; hit rate 23% among 3,700; normalized thallium flux at 10 µM;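 active means thallium flux slope more than 3 SD above or below the plate's solvent-only control mean, mostly below; inconclusive means the two repeat wells disagreed; inactive means no significant shift from solvent-only controls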;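 further: raw slope with 0.1% DMSO as baseline and bumetanide as block control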
HEK293 Tl flux – acts in parental HEK cells, KCC2 counter-screen; shares compounds with Cl transport mod; HEK293 parental cells, thallium flux FluoZin2, ouabain; baseline-ratio fluorescence slope, 10–20 s after thallium; thallium flux rate (normalised fluorescence) at 10 µM; hit rate 46% among 3,700; AID 1716;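 active means thallium flux rate significantly above the same plate's solvent-only control wells, beyond their mean plus 3 SD; inconclusive means the two replicate wells gave conflicting results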
KCC2 retest ouab – KCC2 (human) modulation, ouabain retest; raw Tl+ flux slope (below DMSO = inhibition, above = activation) at 10 µM; shares compounds with Cl transport mod; hit rate 48% among 3,700; HEK293-KCC2, thallium flux FluoZin2 fluorescence; bidirectional: low = inhibitor, high = activator; AID 1717;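 active means thallium flux slope beyond 3 SD from same-plate DMSO control mean in most replicates, usually higher, sometimes lower; inconclusive means repeat tests gave conflicting results; inactive means no significant difference from controls in most replicates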;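 further: slope of initial-normalized fluorescence between seconds 10 and 20 after thallium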
HEK293 Tl flux2 – counter-screen for KCC2 modulators: effect in parental HEK293 cells | shares compounds with Cl transport mod | thallium flux FluoZin-2 fluorescence slope | thallium flux slope at 10 µM | hit rate 33% among 3,700;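 active means thallium flux slope above the same plate's solvent-control mean plus 3 SD in both duplicate wells; inconclusive means duplicate wells that disagreed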;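 further: run without ouabain in cells lacking the KCC2 cotransporter; slope of fluorescence scaled to its starting value between 10 and 20 s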
Starred values were filed as active, the others as inactive; i = inactive; u = inconclusive; x = not tested or not shown. In the library only some 3.7% were active in any assay of this set; here they are far more common.

SMILES	ROMK primary	Mdm2 ligase inh	m-calpain inh	Arbovirus inh	PKD1 inh	Cl transport mod	KCC2 sec1	KCC2 bumet counter	KCC2 sec2	HEK293 Tl flux	KCC2 retest ouab	HEK293 Tl flux2
CCN(Cc1ccccc1)S(=O)(=O)c1ccc(C(=O)Nc2nnc(C3CC3)o2)cc1	x	2.7	-20.2	-6.6	-6.6	3.62*	0.0117	0.019*	0.0338	u	u	0.0118
COc1ccc(/C=C/C(=O)OCC(=O)NCc2ccco2)cc1OC	x	-1.4	-119.3	-7.4	9.7	0.0315	x	x	x	x	x	x
COc1ccc2nc(N3CCCCC3)c(/C=C3\SC(=S)NC3=O)cc2c1	x	-6.3	27.2	x	x	45.4*	0.0159*	0.0577*	0.032	0.0751*	0.0447*	0.0174*
COC(=O)c1ccccc1NC(=O)c1cc([N+](=O)[O-])nn1Cc1ccccc1	-0.441	-2.1	-5.3	-2.4	3.4	0.000679	x	x	x	x	x	x
S=C(Nc1ccccc1Cl)NC1CCCCCC1	0.0628	-4.5	-12.4	3.0	-1.1	2.94	x	x	x	x	x	x
CCn1c(N2CCN(C(=S)Nc3ccc(OC)cc3)CC2)nc2ccccc21	-2.77	-3.8	15.1	-10.5	-5.2	-1.7	x	x	x	x	x	x
CC1CCN(C(=O)c2ccc(SCc3ccccc3F)c([N+](=O)[O-])c2)CC1	-0.114	-5.7	17.9	6.6	-17.3	-3.38*	0.00679	0.0052	0.0249*	0.00804	u	0.0097
CC1OC(O[C@H]2CC[C@]3(C)C4C=C[C@]56OC[C@@]7(CC[C@@H](C)[C@H](C)C75)[C@H](O)C[C@@]6(C)[C@]4(C)CC[C@H]3C2(C)C)C(OC2OC(CO)C(O)C(O)C2OC2OCC(O)C(O)C2O)C(O)C1O (stereo partly specified)	x	1.1	-51.8	x	x	39.5*	0.0129*	0.0464*	0.0324	0.00853	u	0.0105
Cc1ccc(-c2n[nH]c(=S)n2/N=C/c2cccn2C)cc1	x	-9.2	28.9	-1.8	2.7	5.19*	0.0116	0.0308*	0.0341	0.00934*	0.0262	0.0114*
CCOc1cc(C)c(Cl)cc1S(=O)(=O)NCCOC	1.38	0.2	-2.0	7.0	-4.0	1.17	x	x	x	x	x	x
CCOc1ccc(C(CC(=O)O)NC(=O)C(Sc2ccccc2)c2ccccc2)cc1 (stereo unspecified)	0.582	1.9	-21.9	4.4	6.0	-3.97*	0.00684	u	0.023*	0.00841	u	0.0117
CC(C)CCNC(=O)COC(=O)/C=C/c1ccc2ccccc2n1	-0.291	-22.6	-23.2	3.6	1.0	-3.95*	0.0166	0.00525	0.0238*	0.00763	0.0135*	0.0098
CCCn1c(O)c(N=Nc2ccc3ccccc3n2)c2ccccc21	0.368	1.8	-67.3	5.1	-8.5	-4.99*	0.0103	0.0106*	0.0301	0.00869*	0.0208	0.0106
CC(=O)OC1COC(OC2C(O)C(C)OC(OC3C(OC4CCC5(C)C(CCC6(C)C5CC=C5C7CC(C)(C)CCC7(C(=O)O)CCC56C)C4(C)CO)OCC(O)C3O)C2O)C(O)C1OC(C)=O (stereo unspecified)	x	2.3	-71.2	-20.2	2.2	0.305	x	x	x	x	x	x
Cc1nc(CC(=O)Nc2nc(-c3ccccc3)cs2)cs1	x	-13.9	-24.5	6.0	-5.2	-3.43*	0.00858	0.00562	u	0.00857	0.0174*	0.0116
COc1cccc(/C=N/NC(=S)NC2CC3CC2C2C=CCC32)c1O (stereo unspecified)	0.283	-1.5	-11.7	x	x	0.621	x	x	x	x	x	x
S=c1[nH]nc(COc2ccc(Cl)cc2)n1C1CCCCC1	-1.6	-9.8	32.1	11.3	5.4	2.53*	0.00522	0.0151*	0.0327	0.0119*	u	0.0148*
CCCCCCCCCC(=O)NNC(=O)c1c(O)c2ccccc2n(CCC)c1=O	-0.0139	-7.3	-98.9	-13.4	-2.0	3.92*	0.0147	0.00994*	0.0299	0.00916*	0.0183	0.0118
CC1(C)CC(=O)/C(=C(/O)CCCN2C(=O)c3ccccc3C2=O)C(=NC(C)(C)C)C1	-0.153	8.5	-20.9	10.4	-1.8	x	x	x	x	x	x	x
CCOC(=O)c1c(CSc2ccccc2)n(C)c2cc(Br)c(O)c(CN(C)C)c12	-1.93	-11.4	9.0	x	x	-0.00629	x	x	x	x	x	x
CCOC(=O)c1c(CSc2nc(C)cc(C)c2C#N)n(C)c2cc(Br)c(OC(C)=O)cc12	x	-4.3	-54.5	-23.4	-5.7	-0.503	x	x	x	x	x	x
O=C(OCc1cccc([N+](=O)[O-])c1)c1cc(=O)[nH]c2ccccc12	1.15	-4.3	-31.0	-3.3	-9.0	0.0469	x	x	x	x	x	x
COCCCNC(=O)Cn1nc(-c2ccccc2OC)ccc1=O	x	2.7	-2.7	8.6	-2.1	0.682	x	x	x	x	x	x
CCCC(c1nnnn1CC1CCCO1)N1CCN(c2nc3ccccc3s2)CC1 (stereo unspecified)	x	5.1	-15.2	0.4	3.2	-3.79*	0.0063	0.00404	0.0274	0.00681	0.0133*	0.00893
Cc1c[nH]c2cccc(OCC(O)CNC(C)(C)C)c12 (stereo unspecified)	x	-13.8	20.6	1.7	-9.3	0.976	x	x	x	x	x	x
SMILES	ROMK primary	Mdm2 ligase inh	m-calpain inh	Arbovirus inh	PKD1 inh	Cl transport mod	KCC2 sec1	KCC2 bumet counter	KCC2 sec2	HEK293 Tl flux	KCC2 retest ouab	HEK293 Tl flux2
S=C(NCCc1ccccc1)N/N=C/c1c(Cl)cccc1Cl	-0.635	-8.5	-2.2	-4.2	0.4	7.87*	u	0.0193*	u	0.0153*	0.0323*	0.0173*
O=c1[nH]c(-c2ccc(Cl)cc2)cs1	-1.61	6.8	-0.8	-10.3	1.5	-0.577	x	x	x	x	x	x
c1ccc(-n2cnc3cc(NCc4ccncc4)ccc32)cc1	-0.0976	-26.4	-8.6	1.9	-3.0	-4.37*	0.00559	0.00451	0.0249*	0.00738	u	0.00951
N#Cc1ccc(CSc2nnc(Nc3ccccc3)s2)cc1	x	-45.3	5.9	3.0	0.9	0.022	x	x	x	x	x	x
COc1ccc(S(=O)(=O)N(C)CC(=O)NCCC2=CCCCC2)cc1OC	0.116	-4.0	1.8	-8.8	-1.6	-1.52	x	x	x	x	x	x
Cc1ccc2[nH]c(=S)cc(C)c2c1	1.18	-5.4	-218.3	0.2	-6.9	20.6*	0.0109	u	0.0384	u	u	0.019*
Cc1nonc1OCCNCCNc1ccc([N+](=O)[O-])cc1Cl	-3.01	-7.9	26.4	0.9	13.4	-1.31	x	x	x	x	x	x
c1ccc(Oc2ccc(-c3ccnc4nc(N5CCOCC5)nn34)cc2)cc1	-0.0508	-16.3	i	2.2	-6.3	-2.45	x	x	x	x	x	x
CC(C)n1c(=S)[nH]c2cc(Cl)ccc21	1.21	-5.6	-19.0	x	x	27.7*	0.0157*	0.0897*	0.0396	0.0301*	0.0394*	0.0147*
Cc1cc2oc(=O)cc(CN3CCOCC3)c2cc1C	-0.255	2.2	-13.4	8.1	3.5	6.87*	0.00618	0.00527	0.0263*	0.00756	0.018	0.0114
CCc1ccc(OCC(O)CNC(C)(C)C)cc1 (stereo unspecified)	-0.0692	-4.8	-2.1	6.7	-1.2	-0.471	x	x	x	x	x	x
